Assays:
Assay type in all cases: toxicity, cell-based
U2OS [1] = assay: Multiplex assay against U2OS; conditions: human
In short: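 With compound added, live cells were imaged on a CQ1 microscope at 37°C and 5% CO2; staining with Hoechst33342, BioTracker Green Microtubule Cytoskeleton Dye, MitoTracker Red and Annexin V Alexa Fluor 680 had been done at seeding. The CellPathfinder machine-learning gating scheme split cells into Hoechst high-intensity objects or normal cells, normal cells into healthy, pyknosed or fragmented nuclei, and pyknosed cells into mitotic or apoptotic. The tubulin, mitochondrial-mass and membrane-permeability phenotypes are per cents of healthy-nucleus cells.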

HEK-293T = assay: Incucyte cell viability with HEK293T; conditions: human, 10 µM, compound concentration 10 uM; also: filed as whole numbers so only -1 and 0 and 1 occur
Fibroblast = assay: Incucyte cell viability with human fibroblast; conditions: 10 µM, compound concentration 10 uM; also: filed as whole numbers so only -1 and 0 and 1 occur
U2OS [2] = assay: Incucyte cell viability with U2OS; conditions: human, 10 µM, compound concentration 10 uM; also: filed as whole numbers so only -1 and 0 and 1 occur
[3] = 12 h, 1 µM, compound concentration 1 uM, replicate 1
[4] = 12 h, 1 µM, compound concentration 1 uM, replicate 2
[5] = 12 h, 10 µM, compound concentration 10 uM, replicate 1
[6] = 12 h, 10 µM, compound concentration 10 uM, replicate 2
[7] = 24 h, 1 µM, compound concentration 1 uM, replicate 1
[8] = 24 h, 1 µM, compound concentration 1 uM, replicate 2
[9] = 24 h, 10 µM, compound concentration 10 uM, replicate 1
[10] = 24 h, 10 µM, compound concentration 10 uM, replicate 2
[11] = 48 h, 1 µM, compound concentration 1 uM, replicate 1
[12] = 48 h, 1 µM, compound concentration 1 uM, replicate 2
[13] = 48 h, 10 µM, compound concentration 10 uM, replicate 1
[14] = 48 h, 10 µM, compound concentration 10 uM, replicate 2
[15] = 6 h, replicate number 1, timepoint 6 hours
[16] = 12 h, replicate number 1, timepoint 12 hours
[17] = 18 h, replicate number 1, timepoint 18 hours
[18] = 24 h, replicate number 1, timepoint 24 hours

CCCCCNC(=N)N/N=C/c1c[nH]c2ccc(OC)cc12.O=C(O)/C=C\C(=O)O [TEGASEROD MALEATE]
Population Apoptotic (%) (U2OS [1]; [3]): 66% | Population Fragmented Nuclei (%) (U2OS [1]; [3]): 12% | Population Healthy Nuclei (%) (U2OS [1]; [3]): 75% | Population Hoechst High Intensity Objects (%) (U2OS [1]; [3]): 8% | Population Membrane Permeable-Phenotype (%) (U2OS [1]; [3]): 4% | Population Mitochondria Different-Phenotype (%) (U2OS [1]; [3]): 16% | Population Mitotic Cells (%) (U2OS [1]; [3]): 33% | Population Normal (%) (U2OS [1]; [3]): 91% | Population Pyknosed Nuclei (%) (U2OS [1]; [3]): 11% | Population Tubulin-Different-Phenotype (%) (U2OS [1]; [3]): 10% | Total Cell Count (U2OS [1]; [3]): 73 | Population Apoptotic (%) (U2OS [1]; [4]): 20% | Population Healthy Nuclei (%) (U2OS [1]; [4]): 79% | Population Hoechst High Intensity Objects (%) (U2OS [1]; [4]): 3% | Population Mitochondria Different-Phenotype (%) (U2OS [1]; [4]): 22% | Population Mitotic Cells (%) (U2OS [1]; [4]): 80% | Population Normal (%) (U2OS [1]; [4]): 96% | Population Pyknosed Nuclei (%) (U2OS [1]; [4]): 8% | Population Tubulin-Different-Phenotype (%) (U2OS [1]; [4]): 14% | Total Cell Count (U2OS [1]; [4]): 74 | Population Apoptotic (%) (U2OS [1]; [5]): 92% | Population Fragmented Nuclei (%) (U2OS [1]; [5]): 36% | Population Healthy Nuclei (%) (U2OS [1]; [5]): 0% | Population Hoechst High Intensity Objects (%) (U2OS [1]; [5]): 12% | Population Membrane Permeable-Phenotype (%) (U2OS [1]; [5]): 100% | Population Mitochondria Different-Phenotype (%) (U2OS [1]; [5]): 100% | Population Mitotic Cells (%) (U2OS [1]; [5]): 7% | Population Normal (%) (U2OS [1]; [5]): 87% | Population Pyknosed Nuclei (%) (U2OS [1]; [5]): 62% | Population Tubulin-Different-Phenotype (%) (U2OS [1]; [5]): 100% | Total Cell Count (U2OS [1]; [5]): 167 | Population Apoptotic (%) (U2OS [1]; [6]): 100% | Population Fragmented Nuclei (%) (U2OS [1]; [6]): 22% | Population Healthy Nuclei (%) (U2OS [1]; [6]): 3% | Population Hoechst High Intensity Objects (%) (U2OS [1]; [6]): 35% | Population Mitotic Cells (%) (U2OS [1]; [6]): 0% | Population Normal (%) (U2OS [1]; [6]): 64% | Population Pyknosed Nuclei (%) (U2OS [1]; [6]): 73% | Total Cell Count (U2OS [1]; [6]): 64 | Population Apoptotic (%) (U2OS [1]; [7]): 47% | Population Fragmented Nuclei (%) (U2OS [1]; [7]): 9% | Population Healthy Nuclei (%) (U2OS [1]; [7]): 78% | Population Hoechst High Intensity Objects (%) (U2OS [1]; [7]): 4% | Population Membrane Permeable-Phenotype (%) (U2OS [1]; [7]): 6% | Population Mitochondria Different-Phenotype (%) (U2OS [1]; [7]): 13% | Population Mitotic Cells (%) (U2OS [1]; [7]): 52% | Population Normal (%) (U2OS [1]; [7]): 95% | Population Pyknosed Nuclei (%) (U2OS [1]; [7]): 12% | Population Tubulin-Different-Phenotype (%) (U2OS [1]; [7]): 13% | Total Cell Count (U2OS [1]; [7]): 88 | Population Apoptotic (%) (U2OS [1]; [8]): 87% | Population Fragmented Nuclei (%) (U2OS [1]; [8]): 10% | Population Healthy Nuclei (%) (U2OS [1]; [8]): 77% | Population Hoechst High Intensity Objects (%) (U2OS [1]; [8]): 5% | Population Membrane Permeable-Phenotype (%) (U2OS [1]; [8]): 5% | Population Mitochondria Different-Phenotype (%) (U2OS [1]; [8]): 21% | Population Mitotic Cells (%) (U2OS [1]; [8]): 12% | Population Normal (%) (U2OS [1]; [8]): 94% | Population Tubulin-Different-Phenotype (%) (U2OS [1]; [8]): 7% | Total Cell Count (U2OS [1]; [8]): 89 | Population Apoptotic (%) (U2OS [1]; [9]): 85% | Population Fragmented Nuclei (%) (U2OS [1]; [9]): 42% | Population Healthy Nuclei (%) (U2OS [1]; [9]): 1% | Population Hoechst High Intensity Objects (%) (U2OS [1]; [9]): 16% | Population Membrane Permeable-Phenotype (%) (U2OS [1]; [9]): 100% | Population Mitochondria Different-Phenotype (%) (U2OS [1]; [9]): 100% | Population Mitotic Cells (%) (U2OS [1]; [9]): 14% | Population Normal (%) (U2OS [1]; [9]): 83% | Population Pyknosed Nuclei (%) (U2OS [1]; [9]): 56% | Population Tubulin-Different-Phenotype (%) (U2OS [1]; [9]): 100% | Total Cell Count (U2OS [1]; [9]): 180 | Population Apoptotic (%) (U2OS [1]; [10]): 100% | Population Fragmented Nuclei (%) (U2OS [1]; [10]): 44% | Population Healthy Nuclei (%) (U2OS [1]; [10]): 26% | Population Hoechst High Intensity Objects (%) (U2OS [1]; [10]): 39% | Population Mitotic Cells (%) (U2OS [1]; [10]): 0% | Population Normal (%) (U2OS [1]; [10]): 60% | Population Pyknosed Nuclei (%) (U2OS [1]; [10]): 28% | Total Cell Count (U2OS [1]; [10]): 70 | Population Apoptotic (%) (U2OS [1]; [11]): 44% | Population Fragmented Nuclei (%) (U2OS [1]; [11]): 7% | Population Healthy Nuclei (%) (U2OS [1]; [11]): 85% | Population Hoechst High Intensity Objects (%) (U2OS [1]; [11]): 3% | Population Membrane Permeable-Phenotype (%) (U2OS [1]; [11]): 2% | Population Mitochondria Different-Phenotype (%) (U2OS [1]; [11]): 11% | Population Mitotic Cells (%) (U2OS [1]; [11]): 55% | Population Normal (%) (U2OS [1]; [11]): 96% | Population Pyknosed Nuclei (%) (U2OS [1]; [11]): 7% | Population Tubulin-Different-Phenotype (%) (U2OS [1]; [11]): 7% | Total Cell Count (U2OS [1]; [11]): 112 | Population Apoptotic (%) (U2OS [1]; [12]): 35% | Population Fragmented Nuclei (%) (U2OS [1]; [12]): 10% | Population Healthy Nuclei (%) (U2OS [1]; [12]): 75% | Population Hoechst High Intensity Objects (%) (U2OS [1]; [12]): 1% | Population Membrane Permeable-Phenotype (%) (U2OS [1]; [12]): 6% | Population Mitochondria Different-Phenotype (%) (U2OS [1]; [12]): 17% | Population Mitotic Cells (%) (U2OS [1]; [12]): 64% | Population Normal (%) (U2OS [1]; [12]): 98% | Population Pyknosed Nuclei (%) (U2OS [1]; [12]): 13% | Population Tubulin-Different-Phenotype (%) (U2OS [1]; [12]): 10% | Total Cell Count (U2OS [1]; [12]): 110 | Population Apoptotic (%) (U2OS [1]; [13]): 91% | Population Fragmented Nuclei (%) (U2OS [1]; [13]): 50% | Population Healthy Nuclei (%) (U2OS [1]; [13]): 1% | Population Hoechst High Intensity Objects (%) (U2OS [1]; [13]): 14% | Population Membrane Permeable-Phenotype (%) (U2OS [1]; [13]): 100% | Population Mitochondria Different-Phenotype (%) (U2OS [1]; [13]): 100% | Population Mitotic Cells (%) (U2OS [1]; [13]): 8% | Population Normal (%) (U2OS [1]; [13]): 85% | Population Pyknosed Nuclei (%) (U2OS [1]; [13]): 48% | Population Tubulin-Different-Phenotype (%) (U2OS [1]; [13]): 100% | Total Cell Count (U2OS [1]; [13]): 260 | Population Apoptotic (%) (U2OS [1]; [14]): 100% | Population Fragmented Nuclei (%) (U2OS [1]; [14]): 64% | Population Healthy Nuclei (%) (U2OS [1]; [14]): 24% | Population Hoechst High Intensity Objects (%) (U2OS [1]; [14]): 39% | Population Membrane Permeable-Phenotype (%) (U2OS [1]; [14]): 90% | Population Mitochondria Different-Phenotype (%) (U2OS [1]; [14]): 90% | Population Mitotic Cells (%) (U2OS [1]; [14]): 0% | Population Normal (%) (U2OS [1]; [14]): 60% | Population Pyknosed Nuclei (%) (U2OS [1]; [14]): 11% | Population Tubulin-Different-Phenotype (%) (U2OS [1]; [14]): 90% | Total Cell Count (U2OS [1]; [14]): 103 | Growth Rate (HEK-293T; 0 h, replicate number 2, timepoint 0 hours): 1 | Growth Rate (HEK-293T; [15]): 0 | Growth Rate (HEK-293T; [16]): 0 | Growth Rate (HEK-293T; [17]): 0 | Growth Rate (HEK-293T; [18]): 0 | Growth Rate (Fibroblast; [15]): 0 | Growth Rate (Fibroblast; [16]): 0 | Growth Rate (Fibroblast; [17]): 0 | Growth Rate (Fibroblast; [18]): 0 | Growth Rate (U2OS [2]; [15]): 0 | Growth Rate (U2OS [2]; [16]): 0 | Growth Rate (U2OS [2]; [17]): 0 | Growth Rate (U2OS [2]; [18]): 0
